Assay results: ChEMBL document CHEMBL5523688, “Selective targeting of human TET1 by cyclic peptide inhibitors: Insights from biochemical profiling” (Bioorg Med Chem, 2024)

Tests used:
[1] = target: T1, Methylcytosine dioxygenase TET1 (Homo sapiens, UniProt Q8NFU7); experiment: (§1) Inhibition of N-terminal 3xFlag-tagged recombinant human TET1 catalytic domain (E1418 to V2136 residues) expressed in baculovirus infected Sf9 cells using 5-methylcytosine as substrate preincubated for 10 mins followed by substrate and DNA-cofactor addition measured after 30 mins by Alphascreen assay; details: read-out: pIC50 (converted)
T1 sequence (Q8NFU7 whole entry, the tested form may be a part): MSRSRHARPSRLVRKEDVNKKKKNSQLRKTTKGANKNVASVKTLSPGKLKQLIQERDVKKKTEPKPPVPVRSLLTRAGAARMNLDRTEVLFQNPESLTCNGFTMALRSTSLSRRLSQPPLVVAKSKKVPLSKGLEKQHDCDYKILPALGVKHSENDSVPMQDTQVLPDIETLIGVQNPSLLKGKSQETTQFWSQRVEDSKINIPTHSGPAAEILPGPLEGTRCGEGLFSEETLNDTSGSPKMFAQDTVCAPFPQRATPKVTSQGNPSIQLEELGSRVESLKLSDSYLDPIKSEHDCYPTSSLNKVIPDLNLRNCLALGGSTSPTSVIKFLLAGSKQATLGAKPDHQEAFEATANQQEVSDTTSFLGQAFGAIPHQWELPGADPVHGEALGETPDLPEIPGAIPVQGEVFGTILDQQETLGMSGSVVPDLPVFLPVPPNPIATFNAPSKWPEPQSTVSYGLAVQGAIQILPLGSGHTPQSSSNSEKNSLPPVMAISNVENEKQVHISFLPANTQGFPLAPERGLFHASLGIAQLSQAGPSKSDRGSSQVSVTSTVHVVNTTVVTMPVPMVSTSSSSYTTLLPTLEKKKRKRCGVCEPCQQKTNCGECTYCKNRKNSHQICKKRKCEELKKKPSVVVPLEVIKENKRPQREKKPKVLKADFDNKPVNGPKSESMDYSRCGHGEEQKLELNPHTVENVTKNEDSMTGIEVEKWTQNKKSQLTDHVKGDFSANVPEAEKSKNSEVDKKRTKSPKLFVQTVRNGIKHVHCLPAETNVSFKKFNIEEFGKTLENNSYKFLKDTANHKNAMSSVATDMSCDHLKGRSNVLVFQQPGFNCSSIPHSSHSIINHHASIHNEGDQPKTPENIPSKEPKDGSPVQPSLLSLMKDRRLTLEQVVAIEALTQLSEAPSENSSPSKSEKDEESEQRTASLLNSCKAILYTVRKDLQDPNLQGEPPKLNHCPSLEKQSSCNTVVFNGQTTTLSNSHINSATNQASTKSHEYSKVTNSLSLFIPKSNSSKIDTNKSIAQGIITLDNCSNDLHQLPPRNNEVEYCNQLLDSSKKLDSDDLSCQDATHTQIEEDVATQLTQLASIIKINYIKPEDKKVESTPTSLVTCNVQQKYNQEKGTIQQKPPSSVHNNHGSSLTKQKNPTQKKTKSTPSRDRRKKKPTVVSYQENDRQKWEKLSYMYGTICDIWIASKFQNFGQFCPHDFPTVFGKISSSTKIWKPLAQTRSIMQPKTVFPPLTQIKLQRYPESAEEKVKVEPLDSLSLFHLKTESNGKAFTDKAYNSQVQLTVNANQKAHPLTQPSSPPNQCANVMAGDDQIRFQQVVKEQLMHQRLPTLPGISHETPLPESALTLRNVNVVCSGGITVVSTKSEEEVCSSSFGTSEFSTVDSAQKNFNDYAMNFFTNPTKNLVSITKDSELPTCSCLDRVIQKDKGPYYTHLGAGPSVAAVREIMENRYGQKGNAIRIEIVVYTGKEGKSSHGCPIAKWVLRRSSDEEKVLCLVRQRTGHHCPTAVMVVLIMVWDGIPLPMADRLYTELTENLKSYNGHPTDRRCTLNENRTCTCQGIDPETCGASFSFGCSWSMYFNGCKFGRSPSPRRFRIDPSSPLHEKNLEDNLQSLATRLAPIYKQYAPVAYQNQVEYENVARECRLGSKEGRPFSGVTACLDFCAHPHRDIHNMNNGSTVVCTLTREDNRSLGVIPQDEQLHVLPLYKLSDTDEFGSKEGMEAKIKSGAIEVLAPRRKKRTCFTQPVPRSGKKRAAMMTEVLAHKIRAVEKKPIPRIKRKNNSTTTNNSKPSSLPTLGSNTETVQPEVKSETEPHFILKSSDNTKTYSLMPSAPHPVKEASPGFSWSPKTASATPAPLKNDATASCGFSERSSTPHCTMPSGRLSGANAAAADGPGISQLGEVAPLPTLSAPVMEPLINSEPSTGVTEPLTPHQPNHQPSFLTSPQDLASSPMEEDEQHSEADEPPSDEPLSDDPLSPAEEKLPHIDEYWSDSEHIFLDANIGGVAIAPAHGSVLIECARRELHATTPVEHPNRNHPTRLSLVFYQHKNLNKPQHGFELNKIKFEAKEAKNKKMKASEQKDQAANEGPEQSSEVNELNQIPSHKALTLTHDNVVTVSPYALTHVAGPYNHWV
Method in brief: (§2)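 TET1 catalytic domain (E1418–V2136, Sf9 baculovirus) at 2 nM was preincubated 10 min with inhibitor (1% DMSO) in HEPES 50 mM pH 7.3, 150 mM NaCl, 0.1% BSA, 0.01% Tween-20. Reaction was started with ascorbate 200 µM, Fe(II) 20 µM, 2OG 20 µM and 5mC ssDNA 10 nM, run 30 min, then EDTA-quenched. Anti-5hmC antibody with AlphaScreen beads, 45–60 min, luminescence read. Three independent replicates.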

[2] = target: T2, Methylcytosine dioxygenase TET2 (Homo sapiens, UniProt Q6N021); experiment: (§3) Inhibition of N-terminal His-tagged recombinant human TET2 catalytic domain LCIdel mutant (D1129 to G1936 residues with Y1481 to N1843 replaced by 3 x GGGGS linker) expressed in Escherichia coli BL21 (DE3) using 5-methylcytosine as substrate preincubated for 10 mins followed by substrate and DNA-cofactor addition measured after 10 mins by Alphascreen assay
[3] = target: T3, Methylcytosine dioxygenase TET3 (Homo sapiens, UniProt O43151); experiment: (§4) Inhibition of recombinant human TET3 catalytic domain (E824 to I1795 residues) expressed in baculovirus infected Sf9 cells using 5-methylcytosine as substrate preincubated for 10 mins followed by substrate and DNA-cofactor addition measured after 10 mins by Alphascreen assay; details: read-out: pIC50 (converted)
[4] = target: T3, Methylcytosine dioxygenase TET3; experiment: as §4, with “as substrate assessed as change in pIC50 preincubated for” for “as substrate preincubated for”; details: time 20.0 min
[5] = target: T1, Methylcytosine dioxygenase TET1; experiment: as §1, with “as substrate assessed as change in pIC50 preincubated for” for “as substrate preincubated for”; details: time 40.0 min; method in brief: as §2
[6] = system: Methylcytosine dioxygenase TET2 (Homo sapiens), Q6N021 [UNDEFINED MUTATION]; details: time 20.0 min
[7] = target: T2, Methylcytosine dioxygenase TET2; experiment: as §3, with “after 12” for “after 10”, “by SPE-MS analysis” for “by Alphascreen assay”
[8] = target: Methylcytosine dioxygenase TET1 (Mus musculus, UniProt Q3URK3); experiment: Inhibition of recombinant mouse TET1 catalytic domain (E1367 to V2039 residues) expressed in baculovirus expression system using 5-methylcytosine as substrate preincubated for 10 mins followed by substrate and DNA-cofactor addition measured after 9 mins by Alphascreen assay
Method in brief: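 Murine Tet1 catalytic domain (E1367–V2039, High Five baculovirus) at 2 nM was preincubated 10 min with inhibitor (1% DMSO) in HEPES 50 mM pH 7.3, NaCl 150 mM, BSA 0.1%, Tween-20 0.01%. Ascorbate 200 µM, Fe(II) 20 µM, 2OG 20 µM and 5mC ssDNA 10 nM were added; reaction ran 9 min, then EDTA-quenched. AlphaScreen anti-5hmC detection by luminescence.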

| IC50 [1] | IC50 [3] | deltapIC50 [4] | deltapIC50 [5] | deltapIC50 [6] | IC50 [8] | Compound | pIC50 [2] | pIC50 [7] |
| --- | --- | --- | --- | --- | --- | --- | --- | --- |
| 10.7 µM | 15.8 µM | -0.47 | -1.51 | -0.48 | – | CC[C@H](C)[C@@H]1NC(=O)[C@H](CC(C)C)NC(=O)[C@@H](Cc2ccc(O)cc2)NC(=O)CSC[C@@H](C(N)=O)NC(=O)[C@H](CO)NC(=O)[C@H](Cc2c[nH]cn2)NC(=O)[C@H](CCC(=O)O)NC(=O)[C@H](Cc2c[nH]c3ccccc23)NC(=O)[C@H](Cc2c[nH]c3ccccc23)NC(=O)[C@H]([C@@H](C)O)NC(=O)[C@H](Cc2ccc(O)cc2)NC(=O)[C@H](Cc2ccc(O)cc2)NC(=O)[C@H](C)NC(=O)[C@H](C)NC1=O | 4.22 | – |
| 3.09 µM | 11 µM | -0.32 | -0.97 | -0.31 | – | CC[C@H](C)[C@@H]1NC(=O)[C@H](C)NC(=O)[C@@H](Cc2ccc(O)cc2)NC(=O)CSC[C@@H](C(N)=O)NC(=O)[C@H](CO)NC(=O)[C@H](Cc2c[nH]cn2)NC(=O)[C@H](CCC(=O)O)NC(=O)[C@H](Cc2c[nH]c3ccccc23)NC(=O)[C@H](Cc2c[nH]c3ccccc23)NC(=O)[C@H]([C@@H](C)O)NC(=O)[C@H](Cc2ccc(O)cc2)NC(=O)[C@H](Cc2ccc(O)cc2)NC(=O)[C@H](C)NC(=O)[C@H](Cc2ccc(O)cc2)NC1=O | 4.38 | – |
| 6.92 µM | 20.4 µM | -0.59 | -1.32 | -0.36 | – | CC[C@H](C)[C@@H]1NC(=O)[C@H](CC(C)C)NC(=O)[C@@H](Cc2ccc(O)cc2)NC(=O)CSC[C@@H](C(N)=O)NC(=O)[C@H](CO)NC(=O)[C@H](Cc2c[nH]cn2)NC(=O)[C@H](CCC(=O)O)NC(=O)[C@H](Cc2c[nH]c3ccccc23)NC(=O)[C@H](C)NC(=O)[C@H]([C@@H](C)O)NC(=O)[C@H](Cc2ccc(O)cc2)NC(=O)[C@H](Cc2ccc(O)cc2)NC(=O)[C@H](C)NC(=O)[C@H](Cc2ccc(O)cc2)NC1=O | 4.34 | – |
| 9.55 µM | 15.5 µM | -0.46 | -1.46 | -0.4 | – | CC[C@H](C)[C@@H]1NC(=O)[C@H](CC(C)C)NC(=O)[C@@H](Cc2ccc(O)cc2)NC(=O)CSC[C@@H](C(N)=O)NC(=O)[C@H](CO)NC(=O)[C@H](Cc2c[nH]cn2)NC(=O)[C@H](CCC(=O)O)NC(=O)[C@H](Cc2c[nH]c3ccccc23)NC(=O)[C@H](Cc2c[nH]c3ccccc23)NC(=O)[C@H]([C@@H](C)O)NC(=O)[C@H](C)NC(=O)[C@H](Cc2ccc(O)cc2)NC(=O)[C@H](C)NC(=O)[C@H](Cc2ccc(O)cc2)NC1=O | 4.3 | – |
| 2.88 µM | 5.25 µM | 0 | -0.94 | -0.05 | – | CC[C@H](C)[C@@H]1NC(=O)[C@H](CC(C)C)NC(=O)[C@@H](Cc2ccc(O)cc2)NC(=O)CSC[C@@H](C(N)=O)NC(=O)[C@H](CO)NC(=O)[C@H](Cc2c[nH]cn2)NC(=O)[C@H](CCC(=O)O)NC(=O)[C@H](Cc2c[nH]c3ccccc23)NC(=O)[C@H](Cc2c[nH]c3ccccc23)NC(=O)[C@H](C)NC(=O)[C@H](Cc2ccc(O)cc2)NC(=O)[C@H](Cc2ccc(O)cc2)NC(=O)[C@H](C)NC(=O)[C@H](Cc2ccc(O)cc2)NC1=O | 4.65 | – |
| 13.8 µM | 15.1 µM | -0.46 | -1.63 | < -0.7 | – | CC[C@H](C)[C@@H]1NC(=O)[C@H](CC(C)C)NC(=O)[C@@H](Cc2ccc(O)cc2)NC(=O)CSC[C@@H](C(N)=O)NC(=O)[C@H](CO)NC(=O)[C@H](Cc2c[nH]cn2)NC(=O)[C@H](CCC(=O)O)NC(=O)[C@H](C)NC(=O)[C@H](Cc2c[nH]c3ccccc23)NC(=O)[C@H]([C@@H](C)O)NC(=O)[C@H](Cc2ccc(O)cc2)NC(=O)[C@H](Cc2ccc(O)cc2)NC(=O)[C@H](C)NC(=O)[C@H](Cc2ccc(O)cc2)NC1=O | < 4 | – |
| 0.195 µM | 3.09 µM | 0.24 | 0.23 | 0.23 | – | CC[C@H](C)[C@@H]1NC(=O)[C@H](CC(C)C)NC(=O)[C@@H](Cc2ccc(O)cc2)NC(=O)CSC[C@@H](C(N)=O)NC(=O)[C@H](CO)NC(=O)[C@H](C)NC(=O)[C@H](CCC(=O)O)NC(=O)[C@H](Cc2c[nH]c3ccccc23)NC(=O)[C@H](Cc2c[nH]c3ccccc23)NC(=O)[C@H]([C@@H](C)O)NC(=O)[C@H](Cc2ccc(O)cc2)NC(=O)[C@H](Cc2ccc(O)cc2)NC(=O)[C@H](C)NC(=O)[C@H](Cc2ccc(O)cc2)NC1=O | 4.93 | – |
| 1.1 µM | 16.2 µM | -0.48 | -0.52 | -0.07 | – | CC[C@H](C)[C@@H]1NC(=O)[C@H](CC(C)C)NC(=O)[C@@H](Cc2ccc(O)cc2)NC(=O)CSC[C@@H](C(N)=O)NC(=O)[C@H](CO)NC(=O)[C@H](Cc2c[nH]cn2)NC(=O)[C@H](CCC(=O)O)NC(=O)[C@H](Cc2c[nH]c3ccccc23)NC(=O)[C@H](Cc2c[nH]c3ccccc23)NC(=O)[C@H]([C@@H](C)O)NC(=O)[C@H](Cc2ccc(O)cc2)NC(=O)[C@H](C)NC(=O)[C@H](C)NC(=O)[C@H](Cc2ccc(O)cc2)NC1=O | 4.63 | – |
| 1.23 µM | 13.8 µM | -0.42 | -0.57 | -0.29 | – | CC(C)C[C@@H]1NC(=O)[C@@H](Cc2ccc(O)cc2)NC(=O)CSC[C@@H](C(N)=O)NC(=O)[C@H](CO)NC(=O)[C@H](Cc2c[nH]cn2)NC(=O)[C@H](CCC(=O)O)NC(=O)[C@H](Cc2c[nH]c3ccccc23)NC(=O)[C@H](Cc2c[nH]c3ccccc23)NC(=O)[C@H]([C@@H](C)O)NC(=O)[C@H](Cc2ccc(O)cc2)NC(=O)[C@H](Cc2ccc(O)cc2)NC(=O)[C@H](C)NC(=O)[C@H](Cc2ccc(O)cc2)NC(=O)[C@H](C)NC1=O | 4.41 | – |
| 0.417 µM | 6.31 µM | -0.08 | -0.1 | -0.02 | – | CC[C@H](C)[C@@H]1NC(=O)[C@H](CC(C)C)NC(=O)[C@@H](Cc2ccc(O)cc2)NC(=O)CSC[C@@H](C(N)=O)NC(=O)[C@H](C)NC(=O)[C@H](Cc2c[nH]cn2)NC(=O)[C@H](CCC(=O)O)NC(=O)[C@H](Cc2c[nH]c3ccccc23)NC(=O)[C@H](Cc2c[nH]c3ccccc23)NC(=O)[C@H]([C@@H](C)O)NC(=O)[C@H](Cc2ccc(O)cc2)NC(=O)[C@H](Cc2ccc(O)cc2)NC(=O)[C@H](C)NC(=O)[C@H](Cc2ccc(O)cc2)NC1=O | 4.68 | – |
| 0.174 µM | 2.4 µM | – | – | -0.3 | 3.47 µM | CC(C)C[C@@H]1NC(=O)[C@H](Cc2ccc(O)cc2)NC(=O)[C@H](Cc2c[nH]c3ccccc23)NC(=O)[C@@H](Cc2ccc(O)cc2)NC(=O)CSC[C@@H](C(N)=O)NC(=O)[C@H](Cc2ccccc2)NC(=O)[C@H](Cc2c[nH]c3ccccc23)NC(=O)[C@@H]2CCCN2C(=O)[C@H](C(C)C)NC(=O)[C@H](CCCNC(=N)N)NC(=O)[C@H](Cc2ccc(O)cc2)NC(=O)[C@H](CO)NC(=O)[C@@H]2CCCN2C1=O | 5.49 | 5.19 |
| 1.15 µM | 2.4 µM | – | – | 0.02 | 3.39 µM | CC[C@H](C)[C@@H]1NC(=O)[C@H](CCCNC(=N)N)NC(=O)[C@@H](Cc2ccc(O)cc2)NC(=O)CSC[C@@H](C(N)=O)NC(=O)[C@H](Cc2ccc(O)cc2)NC(=O)[C@H](C(C)C)NC(=O)[C@H](CC(N)=O)NC(=O)[C@H](Cc2c[nH]c3ccccc23)NC(=O)[C@H](Cc2c[nH]c3ccccc23)NC(=O)[C@H]([C@@H](C)O)NC(=O)[C@H](Cc2ccc(O)cc2)NC(=O)[C@H](Cc2ccccc2)NC(=O)[C@H](CC(C)C)NC(=O)[C@H](Cc2ccc(O)cc2)NC1=O | 5.59 | 5.61 |
| 1.74 µM | > 100 µM | < -1.28 | -0.72 | -0.55 | – | CC[C@H](C)[C@@H]1NC(=O)[C@H](CC(C)C)NC(=O)[C@@H](Cc2ccc(O)cc2)NC(=O)CSC[C@@H](C(N)=O)NC(=O)[C@H](CO)NC(=O)[C@H](Cc2c[nH]cn2)NC(=O)[C@H](C)NC(=O)[C@H](Cc2c[nH]c3ccccc23)NC(=O)[C@H](Cc2c[nH]c3ccccc23)NC(=O)[C@H]([C@@H](C)O)NC(=O)[C@H](Cc2ccc(O)cc2)NC(=O)[C@H](Cc2ccc(O)cc2)NC(=O)[C@H](C)NC(=O)[C@H](Cc2ccc(O)cc2)NC1=O | 4.14 | – |
